Assays:
[1] = tested on: Mycobacterium avium subsp. paratuberculosis; experiment: Antituberculosis activity against Mycobacterium paratuberculosis UCF-4 isolated from Crohn's disease patient assessed as minimum drug level required for killing after 56 days by MGIT 960 susceptibility test; type: functional
Method in brief: (§1)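 10^5 to 10^6 CFU from single-cell suspensions inoculated in duplicate into MGIT ParaTB medium with supplement and egg yolk. Drugs were at final 0.5–64.0 μg/ml, with 128.0 μg/ml added for some strains. Tubes were incubated at 37°C in MGIT 960. Inhibition is the lowest concentration giving a time to detection longer than a drug-free 1:100 inoculum control. Killing is no positive signal through 56 days.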

[2] = tested on: Mycobacterium avium subsp. paratuberculosis; experiment: Antituberculosis activity against Mycobacterium paratuberculosis B236 isolated from bovine assessed as minimum drug level required for inhibition by MGIT 960 susceptibility test; type: functional; method in brief: as §1
[3] = tested on: Mycobacterium avium subsp. paratuberculosis; experiment: Antituberculosis activity against Mycobacterium paratuberculosis UCF-7 isolated from Crohn's disease patient assessed as minimum drug level required for inhibition by MGIT 960 susceptibility test; type: functional; method in brief: as §1
[4] = tested on: Mycobacterium avium subsp. paratuberculosis; experiment: Antituberculosis activity against Mycobacterium paratuberculosis UCF-4 isolated from Crohn's disease patient assessed as minimum drug level required for inhibition by MGIT 960 susceptibility test; type: functional; method in brief: as §1
[5] = tested on: Mycobacterium avium subsp. paratuberculosis; experiment: Antituberculosis activity against Mycobacterium paratuberculosis UCF-7 isolated from Crohn's disease patient assessed as colony counts at 4 ug after 12 days by MGIT 960 susceptibility test; type: functional
[6] = tested on: Mycobacterium avium subsp. paratuberculosis; experiment: Antituberculosis activity against Mycobacterium paratuberculosis JTC303 isolated from bovine assessed as minimum drug level required for killing after 56 days by MGIT 960 susceptibility test; type: functional; method in brief: as §1
[7] = tested on: Mycobacterium avium subsp. paratuberculosis; experiment: Antituberculosis activity against Mycobacterium paratuberculosis B213 isolated from bovine assessed as minimum drug level required for inhibition by MGIT 960 susceptibility test; type: functional; method in brief: as §1
[8] = tested on: Mycobacterium avium subsp. paratuberculosis; experiment: Antituberculosis activity against Mycobacterium paratuberculosis ATCC 19698 isolated from bovine assessed as minimum drug level resulting in no detectable growth at 10^6 CFU of inoculum after 56 days by MGIT 960 susceptibility test; type: functional
Method in brief: (§2)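 M. paratuberculosis ATCC 19698 at 10^6 CFU per MGIT ParaTB tube in duplicate, drugs at final 1.0–64.0 μg/ml, 37°C in MGIT 960. Inhibition is the lowest concentration whose time to detection exceeds the 1:100 diluted-inoculum solvent control. No detectable growth means the tube never signals positive through 56 days.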

[9] = tested on: Mycobacterium avium; experiment: Antituberculosis activity against Mycobacterium avium ATCC 35712 isolated from chicken assessed as minimum drug level required for inhibition by MGIT 960 susceptibility test; type: functional; method in brief: as §1
[10] = tested on: Mycobacterium avium subsp. paratuberculosis; experiment: Antituberculosis activity against Mycobacterium paratuberculosis ATCC 19698 isolated from bovine assessed as lowest drug level producing inhibition at 10^6 CFU of inoculum by agar counting method; type: functional
Method in brief: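 ATCC 19698 at 10^6 CFU was exposed to drug (1.0–64.0 μg/ml) in MGIT ParaTB medium at 37°C. Aliquots taken at 3 and 5 days were centrifuged, resuspended in PBS and declumped with glass beads. Serial dilutions were plated in quadruplicate on 7H10/OADC/mycobactin J and counted after 8 weeks. Inhibition is the lowest concentration giving a 2 log10 (99%) CFU reduction.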

[11] = tested on: Mycobacterium avium subsp. paratuberculosis; experiment: Antituberculosis activity against Mycobacterium paratuberculosis UCF-5 isolated from Crohn's disease patient assessed as minimum drug level required for killing after 56 days by MGIT 960 susceptibility test; type: functional; method in brief: as §1
[12] = tested on: Mycobacterium avium subsp. paratuberculosis; experiment: Antituberculosis activity against Mycobacterium paratuberculosis JTC303 isolated from bovine assessed as minimum drug level required for inhibition by MGIT 960 susceptibility test; type: functional; method in brief: as §1
[13] = tested on: Mycobacterium avium; experiment: Antituberculosis activity against Mycobacterium avium ATCC 35712 isolated from chicken assessed as minimum drug level required for killing after 56 days by MGIT 960 susceptibility test; type: functional; method in brief: as §1
[14] = tested on: Mycobacterium avium subsp. paratuberculosis; experiment: Antituberculosis activity against Mycobacterium paratuberculosis ATCC 19698 isolated from bovine assessed as viability after 5 to 8 days by standard plate count method
[15] = tested on: Mycobacterium avium subsp. paratuberculosis; experiment: Antituberculosis activity against Mycobacterium paratuberculosis B238 isolated from bovine assessed as minimum drug level required for inhibition by MGIT 960 susceptibility test; type: functional; method in brief: as §1
[16] = tested on: Mycobacterium avium subsp. paratuberculosis; experiment: Antituberculosis activity against Mycobacterium paratuberculosis UCF-7 isolated from Crohn's disease patient assessed as colony counts at 2 ug after 12 days by MGIT 960 susceptibility test; type: functional
[17] = tested on: Mycobacterium avium subsp. paratuberculosis; experiment: Antituberculosis activity against Mycobacterium paratuberculosis B213 isolated from bovine assessed as minimum drug level required for killing after 56 days by MGIT 960 susceptibility test; type: functional; method in brief: as §1
[18] = tested on: Mycobacterium avium subsp. paratuberculosis; experiment: Antituberculosis activity against Mycobacterium paratuberculosis B238 isolated from bovine assessed as minimum drug level required for killing after 56 days by MGIT 960 susceptibility test; type: functional; method in brief: as §1
[19] = tested on: Mycobacterium avium subsp. paratuberculosis; experiment: Antituberculosis activity against Mycobacterium paratuberculosis UCF-7 isolated from Crohn's disease patient assessed as minimum drug level required for killing after 56 days by MGIT 960 susceptibility test; type: functional; method in brief: as §1
[20] = tested on: Mycobacterium avium subsp. paratuberculosis; experiment: Antituberculosis activity against Mycobacterium paratuberculosis UCF-5 isolated from Crohn's disease patient assessed as minimum drug level required for inhibition by MGIT 960 susceptibility test; type: functional; method in brief: as §1
[21] = tested on: Mycobacterium avium subsp. paratuberculosis; experiment: Antituberculosis activity against Mycobacterium paratuberculosis ATCC 19698 isolated from bovine assessed as lowest drug level producing inhibition at 10^6 CFU of inoculum by MGIT 960 susceptibility test; type: functional; method in brief: as §2
[22] = tested on: Mycobacterium avium subsp. paratuberculosis; experiment: Antituberculosis activity against Mycobacterium paratuberculosis B236 isolated from bovine assessed as minimum drug level required for killing after 56 days by MGIT 960 susceptibility test; type: functional; method in brief: as §1

O=C(O)c1cn(C2CC2)c2cc(N3CCNCC3)c(F)cc2c1=O [CIPROFLOXACIN]
Activity [1]: 4 µg/mL
Activity [2]: 4 µg/mL
Activity [3]: 1 µg/mL
Activity [4]: 1 µg/mL
log10CFU/ml [5]: 0.76
Activity [6]: 8 µg/mL
Activity [7]: 4 µg/mL
Activity [8]: 32 µg/mL
Activity [9]: 16 µg/mL
Activity [10]: 1 µg/mL
Activity [11]: 4 µg/mL
Activity [12]: 2 µg/mL
Activity [13]: 64 µg/mL
log10CFU/ml [14]: 1
Activity [15]: 4 µg/mL
log10CFU/ml [16]: 1.98
Activity [17]: 16 µg/mL
Activity [18]: 16 µg/mL
Activity [19]: 4 µg/mL
Activity [20]: 2 µg/mL
Activity [21]: 1 µg/mL
Activity [22]: 16 µg/mL

Nc1ccc(O)c(C(=O)O)c1 [MESALAMINE]
Activity [8]: >64 µg/mL
Activity [10]: >64 µg/mL
Activity [21]: >64 µg/mL
